Measured values taken from ChEMBL document CHEMBL1146492, “Cytotoxic constituents of the twigs and leaves of Aglaia rubiginosa” (J Nat Prod, 2004).
pEC50: −log10 of the molar value.

Experiments:
LNCaP = assay: Cytotoxicity against human LNCAP cells; assay type: functional; conditions: for pEC50: Homo sapiens, LNCaP, read-out: ED50 (the source's name)
How it was run: (§1)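 Cytotoxicity was tested on a panel of human cancer cell lines following established protocols, with ED50 as the read-out. Extracts, fractions and isolates from twigs and leaves were run the same way.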

[1] = Cytotoxicity against human telomerase reverse transcriptase expressing human RPE1 cells; assay type: functional, TERT-RPE1; conditions: for pEC50: Homo sapiens, RPE-1, read-out: ED50 (the source's name)
Col2 = assay: Cytotoxicity against human Col2 cells; assay type: functional, cell-based; how it was run: as §1
Lu1 = assay: Cytotoxicity against human Lu1 cells; assay type: functional; conditions: for pEC50: Homo sapiens, Lu1, read-out: ED50 (the source's name); how it was run: as §1
KB = assay: Cytotoxicity against human KB cells; assay type: functional; conditions: for pEC50: Homo sapiens, KB, read-out: ED50 (the source's name); how it was run: as §1
[2] = Cytotoxicity against HUVEC; assay type: cell-based; conditions: human, HUVEC cells; read-out: ED50 (the source's name)
[3] = read-out: ED50 (the source's name)

| Structure (SMILES) | pEC50 (LNCaP) | pEC50 [1] | pEC50 (Col2; [3]) | pEC50 (Lu1) | pEC50 (KB) | CC50 [2] | ED50 (LNCaP) | ED50 [1] | pEC50 (Col2; read-out: EC50) | ED50 (Lu1) | ED50 (KB) |
| --- | --- | --- | --- | --- | --- | --- | --- | --- | --- | --- | --- |
| COC(=O)[C@H]1[C@@H](O)[C@@]2(O)c3c(OC)cc(OC)cc3O[C@@]2(c2ccc(OC)cc2)[C@@H]1c1ccccc1 [AGLAFOLIN] | 6.49 | 6.74 | 6.61 | 6.79 | 6.85 | 203 nM | – | – | – | – | – |
| CC(=O)O[C@H]1C(=O)[C@@]2(C)[C@H]([C@H](OC(=O)c3ccccc3)[C@]3(O)C[C@H](OC(=O)[C@H](O)[C@@H](NC(=O)c4ccccc4)c4ccccc4)C(C)=C1C3(C)C)[C@]1(OC(C)=O)CO[C@@H]1C[C@@H]2O [PACLITAXEL] | 8.30 | 7.64 | 7.34 | 8.70 | 9.40 | 105 nM | – | – | – | – | – |
| O=C1C[C@@H](c2ccc(O)cc2)Oc2cc(O)cc(O)c21 [NARINGENIN] | – | – | – | – | – | > 1000 nM | > 1 µM | > 1 µM | < 6.00 | > 1 µM | > 1 µM |
| COc1ccc([C@@]23Oc4cc(OC)cc(OC)c4[C@]2(O)[C@H](OC(C)=O)C[C@H]3c2ccccc2)cc1 | 6.56 | 6.68 | 6.72 | 6.68 | 6.83 | 231 nM | – | – | – | – | – |
| O=C1C[C@@H](c2ccc(O)c(O)c2)Oc2cc(O)cc(O)c21 [ERIODICTYOL] | – | – | – | – | – | > 1000 nM | > 1 µM | > 1 µM | < 6.00 | > 1 µM | > 1 µM |
| CC(C)=CC[C@@H](O)[C@@H](C)[C@H]1CC[C@H]2C3=CCC4[C@@H](O)[C@@H](O)CC[C@]4(C)[C@H]3CC[C@]12C (stereo partly drawn) | – | – | – | – | – | > 1000 nM | > 1 µM | > 1 µM | < 6.00 | > 1 µM | > 1 µM |
| CC[C@@]1(O)C(=O)OCc2c1cc1n(c2=O)Cc2cc3ccccc3nc2-1 [CAMPTOTHECIN] | 7.55 | 6.64 | 7.24 | 7.54 | 7.66 | 258 nM | – | – | – | – | – |
| C=C(C)[C@@H]1CC[C@]2(C)[C@H](CC[C@@H]3[C@@H]([C@]4(C)CC[C@H](C(C)(C)O)O4)CC[C@]32C)[C@@]1(C)CCC(=O)O [SHOREIC ACID] | – | – | – | – | – | > 1000 nM | > 1 µM | > 1 µM | < 6.00 | > 1 µM | > 1 µM |
| COc1ccc(-c2oc3cc(OC)cc(O)c3c(=O)c2OC)cc1 | – | – | – | – | – | > 1000 nM | > 1 µM | > 1 µM | < 6.00 | > 1 µM | > 1 µM |
| CC(C)(O)[C@@H]1CC[C@@](C)([C@H]2CC[C@]3(C)[C@@H]2CC[C@@H]2[C@@]4(C)CCC(=O)C(C)(C)[C@@H]4CC[C@]23C)O1 [CABRALEONE] | – | – | – | – | – | > 1000 nM | > 1 µM | > 1 µM | < 6.00 | > 1 µM | > 1 µM |
| C=C(C)[C@@H]1CC[C@]2(C)[C@H](CC[C@@H]3[C@@H]([C@@](C)(O)C/C=C/C(C)(C)O)CC[C@]32C)[C@@]1(C)CCC(=O)O | – | – | – | – | – | > 1000 nM | > 1 µM | > 1 µM | < 6.00 | > 1 µM | > 1 µM |
| COc1ccc([C@@]23Oc4cc(OC)cc(OC)c4[C@]2(O)[C@H](O)[C@H](C(=O)O)[C@H]3c2ccccc2)cc1 [ROCAGLOIC ACID] | 6.98 | 6.68 | 6.68 | 7.20 | 6.69 | 209 nM | – | – | – | – | – |
| C=C(C)[C@@H]1CC[C@]2(C)[C@H](CC[C@@H]3[C@@H]([C@@](C)(O)C/C=C/C(C)(C)O)CC[C@]32C)[C@@]1(C)CCC(=O)OC | – | – | – | – | – | > 1000 nM | > 1 µM | > 1 µM | < 6.00 | > 1 µM | > 1 µM |
